Laboratory results: ChEMBL document CHEMBL4251661, “Capsicodendrin from Cinnamosma fragrans Exhibits Antiproliferative and Cytotoxic Activity in Human Leukemia Cells: Modulation by Glutathione” (J Nat Prod, 2018)
The source made the active and inactive calls. The calls are words filed in the database; no cut-off is given here.

Assays:
[1] = Drug level in DMSO-d6 treated with capsicodendrin at 2 mg measured after 1 hr by 1H-NMR spectra analysis; assay type: physicochemical
HL-60 [2] = assay: Induction of apoptosis in human HL60 cells assessed as change in morphology at 0.2 to 0.5 uM after 48 hrs in presence of GSH synthesis inhibitor buthionine sulfoximine by […]; assay type: functional, cell-based
Procedure, shortened: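 HL-60 cells seeded at 100 000 cells/mL; for line 11, first held 40 h ± BSO 50 μM. Exposed to CPCD 0.1–0.5 μM or 0.1% DMSO for 48 h or 48 and 72 h. Washed pellets stained 20 min in the dark at room temperature with Hoechst 33342 (0.013 mg/mL). Fluorescence microscopy; 100–200 cells scored for apoptotic nuclear morphology.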

HL-60 [3] = assay: Induction of DNA damage in human HL60 cells assessed as increase in DNA strand breaks at 2 to 5 uM after 1 hr in presence of GSH synthesis inhibitor buthionine sulfoximine by SYBR green dye based comet assay; assay type: functional, cell-based
Procedure, shortened: (§1)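 HL-60 cells (100 000 cells/mL), ±BSO 50 μM for 40 h, moved into HEPES/glucose/salt buffer pH 7.4. Treated 1 h at 37 °C with CPCD 0.5–5 μM or 0.2% DMSO. Cells embedded in low-melt agarose, lysed, held at pH 13, then electrophoresed 30 min at 21 V/cm. SYBR Gold staining; Olive tail moment scored from ≥100 cells. Mean ± SEM of 5 runs.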

HL-60 [4] = assay: Induction of reactive oxygen species generation in human HL60 cells at 1 to 5 uM measured at 2 mins interval for 1 hr by DCFH-DA staining-based fluorescence assay; assay type: functional, cell-based
Procedure, shortened: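 HL-60 cells (1 × 10^6/mL) loaded with DCFH-DA 2 μM in HEPES buffer for 30 min at 37 °C, washed, then treated with vehicle, CPCD 1–5 μM or H2O2 25 μM. Fluorescence read every 2 min up to 1 h, in triplicate wells. Rate expressed as fluorescence units per min.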

K562 [5] = assay: Growth inhibition of human K562 cells after 72 hrs by Beckman coulter counting method; assay type: functional, cell-based; settings: K562, 72 h
Procedure, shortened: (§2)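 K562 cells in DMEM + 10% FBS, preincubated 40 h with or without BSO 50 μM, then seeded at 100 000 cells/mL. Exposed to CPCD or DMSO at 37 °C, 5% CO2; growth assessed after 48 h per figure legend (72 h per methods). Cell number read on a Coulter counter; IC50 calculated from growth curves. Mean ± SEM of 3–4 separate-day runs.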

HL-60 [6] = assay: Growth inhibition of human HL60 cells at 0.2 to 0.5 uM after 48 hrs in presence of GSH synthesis inhibitor buthionine sulfoximine by Beckman coulter counting method; assay type: functional, cell-based
HL-60 [7] = assay: Growth inhibition of human HL60 cells after 72 hrs in presence of GSH synthesis inhibitor buthionine sulfoximine by Beckman coulter counting method; assay type: functional, cell-based; settings: HL-60, 72 h
Procedure, shortened: (§3)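 HL-60 cells in complete RPMI, preincubated 40 h with or without BSO 50 μM, then seeded at 100 000 cells/mL. Treated with CPCD (0.1, 0.2, 0.5 μM) or DMSO (1%) for 72 h at 37 °C, 5% CO2. Cells counted on a Coulter counter; IC50 taken from growth curves. Mean ± SEM of 3–4 separate-day experiments.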

K562 [8] = assay: Growth inhibition of human K562 cells after 72 hrs in presence of GSH synthesis inhibitor buthionine sulfoximine by Beckman coulter counting method; assay type: functional, cell-based; settings: K562, 72 h; procedure, shortened: as §2
[9] = Displacement of ThioGlo4 from glutathione measured after 8 hrs by fluorescence assay; settings: read-out: Kd(app)
Procedure, shortened: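 GSH (5 μM) incubated with CPCD 0.5–100 μM in 1× PBS for 8 h at 37 °C. ThioGlo IV (10 μM) added to diluted aliquots; unreacted GSH quantified by fluorescence, excitation 400 nm, emission 465 nm.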

HL-60 [10] = assay: Cytotoxicity against human HL60 cells assessed as cell death at 0.2 to 0.5 uM after 48 hrs in presence of GSH synthesis inhibitor buthionine sulfoximine by trypan blue dye exclusion method; assay type: functional, cell-based
Procedure, shortened: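 HL-60 cells (RPMI-1640 + 15% FBS, 37 °C, 5% CO2) seeded at 100 000 cells/mL. For line 1, cells were first held 40 h ± BSO 50 μM. They were then exposed to CPCD 0.1–0.5 μM or DMSO for 48 h or 48 and 72 h. Cells were mixed 1:1 with trypan blue and % blue-positive cells counted on a hemocytometer. Mean ± SEM of 3–9 separate-day runs.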

HL-60 [11] = assay: Growth inhibition of human HL60 cells after 72 hrs by Beckman coulter counting method; assay type: functional, cell-based; settings: HL-60, 72 h; procedure, shortened: as §3
HL-60 [12] = assay: Induction of DNA damage in human HL60 cells assessed as increase in DNA strand breaks at 0.5 to 5 uM after 1 hr by SYBR green dye based comet assay; assay type: functional, cell-based; procedure, shortened: as §1

Structure (SMILES): CC(=O)O[C@@H]1C=C(C=O)[C@](O)(C=O)[C@@]2(C)CCCC(C)(C)[C@H]12 [CINNAMODIAL]
- Drug metabolism [1]: Metabolite_Detected

Structure (SMILES): CC(=O)O[C@@H]1C=C([C@H]2O[C@@H]3OC(O)C4=C[C@@H](OC(C)=O)[C@H]5C(C)(C)CCC[C@]5(C)[C@]43O2)[C@](O)(C=O)[C@@]2(C)CCCC(C)(C)[C@H]12 (some centres not stated)
- Activity (HL-60 [2]): Active
- Activity (HL-60 [3]): Active
- Activity (HL-60 [4]): inactive
- IC50 (K562 [5]): 360 to 480 nM
- growth inhibition (GI) (HL-60 [6]): Active
- IC50 (HL-60 [7]): 70 to 90 nM
- IC50 (K562 [8]): 180 to 210 nM
- Kd [9]: 7200 nM
- Activity (HL-60 [10]): Active
- IC50 (HL-60 [11]): 200 to 270 nM
- Activity (HL-60 [12]): Active
